# Tests used:
# [1] = Biodistribution of [18F]FEDPN in alpha estrogen receptor knock out mouse muscle after 30 min; (n=3); assay type: ADME, organism-based, Muscle tissue; settings: in vivo, 0.5 h
# Method in brief: (§1)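 αERKO and βERKO mice, staged by daily vaginal smears and kept on estrogen-free chow, were studied in a nonestrous stage. Each mouse received 11 μCi of tracer in 130 μL of 10% ethanol/saline. Mice were killed at 30 min, 1 h or 2 h (n = 3 each). Organs were removed, blotted, weighed and gamma-counted against an injectate standard. Uptake is given as %ID/g ± SD.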
# [2] = Biodistribution of [18F]FEDPN in beta estrogen receptor knock out mouse kidney after 30 min; (n=3); assay type: ADME, organism-based; settings: in vivo, 0.5 h; method in brief: as §1
# [3] = Biodistribution of [18F]FEDPN in beta estrogen receptor knock out mouse brain after 30 min; (n=3); assay type: ADME, organism-based; settings: in vivo, 0.5 h; method in brief: as §1
# [4] = Biodistribution of [18F]-FEDPN in rat spleen after 2 hr when given in tail vein; (n=5); assay type: ADME, organism-based; settings: in vivo, iv
# Method in brief: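 Immature female Sprague–Dawley rats (<25 days old) anesthetized with isoflurane/O2. Given 20 µCi tracer by tail vein in 150 µL of 20% ethanol/saline. […] Killed at 30 min, 1 h or 2 h. Blood and organs blotted, weighed and gamma-counted against a standard dilution of the injectate. Reported as %ID/g ± SD, n=5.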
# [5] = Biodistribution of [18F]FEDPN in beta estrogen receptor knock out mouse liver after 2 h; (n=3); assay type: ADME, organism-based; settings: in vivo; method in brief: as §1
# [6] = Biodistribution of [18F]FEDPN in alpha estrogen receptor knock out mouse muscle after 1 h; (n=3); assay type: ADME, organism-based, Muscle tissue; settings: in vivo; method in brief: as §1
# [7] = Biodistribution of [18F]-FEDPN in alpha estrogen receptor knock out mouse brain after 2 h; (n=3); assay type: ADME, organism-based; settings: in vivo
# Method in brief: (§2)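 ERKO female mice (αERKO or βERKO), rested 48 h after shipping, placed on estrogen-free chow, and staged by daily vaginal smears. Injected in a nonestrous stage with 11 µCi [18F]FEDPN in 130 µL of 10% ethanol/saline. Killed at 30 min, 1 h or 2 h. Organs counted and reported as %ID/g ± SD, three animals per point.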
# [8] = Biodistribution of [18F]FEDPN in alpha estrogen receptor knock out mouse lung after 2 h; (n=3); assay type: ADME, organism-based; settings: in vivo; method in brief: as §1
# [9] = Biodistribution of [18F]FEDPN in alpha estrogen receptor knock out mouse heart after 1 h; (n=3); assay type: ADME, organism-based; settings: in vivo; method in brief: as §2
# [10] = Biodistribution of [18F]FES in beta estrogen receptor knock out mouse uterus after 1 h; (n=3); assay type: ADME, organism-based; settings: in vivo
# [11] = Biodistribution of [18F]FES in alpha estrogen receptor knock out mouse brain after 1 h; (n=3); assay type: ADME, organism-based; settings: in vivo
# Method in brief: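 αERKO mice were kept on estrogen-free chow and studied in diestrus, as staged by vaginal smear. Each was injected with 13 µCi tracer in 100 µL 10% ethanol/saline and killed at 30 min, 1 h or 2 h (n = 3 each). Organ activity was gamma-counted and expressed as %ID/g ± SD.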
# [12] = Biodistribution of [18F]FES in alpha estrogen receptor knock out mouse thymus after 1 h; (n=3); assay type: ADME, organism-based; settings: in vivo
# [13] = Biodistribution of [18F]FES in alpha estrogen receptor knock out mouse kidney after 1 h; (n=3); assay type: ADME, organism-based; settings: in vivo
# Method in brief: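 Female αERKO mice were rested 48 h after shipping and fed estrogen-free chow. They were staged by daily vaginal smears and studied in diestrus. Each received 13 µCi [18F]FES in 100 µL 10% ethanol/saline and was sacrificed at 30 min, 1 h or 2 h (n = 3 per time). Tissue uptake is given as %ID/g ± SD.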
# [14] = Biodistribution of [18F]FES in beta estrogen receptor knock out mouse spleen after 2 h; (n=3); assay type: ADME, organism-based; settings: in vivo
Biodistribution [1],Biodistribution [2],Biodistribution [3],Biodistribution [4],Biodistribution [5],Biodistribution [6],Biodistribution [7],Biodistribution [8],Biodistribution [9],Biodistribution [10],Biodistribution [11],Biodistribution [12],Biodistribution [13],Biodistribution [14],SMILES
1.21 %ID/g,4.83 %ID/g,0.93 %ID/g,0.06 %ID/g,2.04 %ID/g,0.59 %ID/g,0.28 %ID/g,0.75 %ID/g,0.74 %ID/g,,,,,,N#C[C@H](c1ccc(O)cc1)[C@@H](CCF)c1ccc(O)cc1
,,,,,,,,,9.81 %ID/g,0.07 %ID/g,0.21 %ID/g,1.07 %ID/g,0.37 %ID/g,C[C@]12CC[C@@H]3c4ccc(O)cc4CC[C@H]3[C@@H]1C[C@@H](F)[C@@H]2O [FLUOROESTRADIOL]

# — ChEMBL document CHEMBL1141109, “Synthesis of an estrogen receptor beta-selective radioligand: 5-[18F]fluoro-(2R,3S)-2,3-bis(4-hydroxyphenyl)pentanenitrile and comparison of in vivo distribution with 16alpha-[18F]fluoro-17beta-estradiol” (J Med Chem, 2005)
